Test results from ChEMBL document CHEMBL2384977, “Synthesis and biological evaluation of novel styryl benzimidazole derivatives as probes for imaging of neurofibrillary tangles in Alzheimer's disease” (Bioorg Med Chem, 2013).

Tests used:
Homo sapiens = species on record: Homo sapiens; assay: Selectivity ratio of Kd(app) for amyloid beta (1 to 42) (unknown origin) aggregates to Kd(app) for recombinant human tau (441 amino acid residues) aggregates
Outline: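 Human 441-aa tau, expressed in E. coli, was aggregated at 1 mg/mL (MES pH 6.8, 0.1 mg/mL heparin, 37 °C, 3 days, shaking). Aβ1–42 was aggregated at 0.25 mg/mL (PBS pH 7.4, 37 °C, 42 h). Aggregates were incubated 30 min at room temperature with ligand, and fluorescence read at ex 440 nm, em 510 nm (tau) or 480 nm (Aβ). Apparent Kd came from saturation curves over six independent experiments, and the ratio is Kd(Aβ)/Kd(tau).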

[1] = target: Amyloid-beta precursor protein (Homo sapiens, UniProt P05067); assay: Binding affinity to amyloid beta (1 to 42) (unknown origin) aggregates assessed as apparent dissociation constant after 30 mins by fluorescence spectroscopic analysis; details: read-out: Kd(app)
Outline: (§1)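 Tau: human 441-aa tau expressed in E. coli, aggregated at 1 mg/mL in MES buffer pH 6.8 with 0.1 mg/mL heparin, 37 °C for 3 days with shaking. Abeta1-42 aggregated at 0.25 mg/mL in PBS pH 7.4, 37 °C for 42 h with shaking. Aggregates at final 10 µg/mL were incubated with ligand (final 0.02–10 µM) for 30 min at room temperature. Apparent Kd was taken from fluorescence saturation curves at ex 440 nm, em 510 nm (tau) or em 480 nm (Abeta). Mean ± SEM of six independent experiments.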

[2] = target: Microtubule-associated protein tau (Homo sapiens, UniProt P10636); assay: Binding affinity to recombinant human tau (441 amino acid residues) aggregates expressed in Escherichia coli assessed as apparent dissociation constant after 30 mins by fluorescence spectroscopic analysis; details: read-out: Kd(app); outline: as §1
Blood [3] = assay: Biodistribution in ddY mouse blood at 13.2 to 20.6 kBq, iv measured at 2 mins by gamma counting analysis; type: ADME, organism-based; details: in vivo
Outline: (§2)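 Male ddY mice, 5 weeks old, received the 125I-labelled tracer (13.2–20.6 kBq) intravenously in the tail vein, in 100 µL saline containing ethanol. Animals were sacrificed at 2, 10, 30 and 60 min. Tissue radioactivity is expressed as %ID/g, mean (SD) of 5 animals.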

Stomach [4] = assay: Biodistribution in ddY mouse stomach at 13.2 to 20.6 kBq, iv measured per organ at 60 mins by gamma counting analysis; type: ADME, organism-based; details: in vivo, 1 h
Outline: (§3)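 Male ddY mice, 5 weeks old, were injected in the tail vein with the 125I tracer (13.2–20.6 kBq) in 100 µL saline containing ethanol. Sacrifice at 2, 10, 30 and 60 min. Stomach radioactivity is expressed as %ID per whole organ, mean (SD) of 5 animals.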

Blood [5] = assay: Biodistribution in ddY mouse blood at 13.2 to 20.6 kBq, iv measured at 30 mins by gamma counting analysis; type: ADME, organism-based; details: in vivo, 0.5 h; outline: as §2
[6] = 1-Octanol-PBS buffer partition coefficient, log P of the compound at 0.37 MBq after 2 mins by gamma counting analysis; type: physicochemical
Kidney [7] = assay: Biodistribution in ddY mouse kidney at 13.2 to 20.6 kBq, iv measured at 60 mins by gamma counting analysis; type: ADME, organism-based; details: in vivo, 1 h; outline: as §2
Lung [8] = assay: Biodistribution in ddY mouse lung at 13.2 to 20.6 kBq, iv measured at 10 mins by gamma counting analysis; type: ADME, organism-based; details: in vivo; outline: as §2
Liver [9] = assay: Biodistribution in ddY mouse liver at 13.2 to 20.6 kBq, iv measured at 30 mins by gamma counting analysis; type: ADME, organism-based; details: in vivo, 0.5 h; outline: as §2
Liver [10] = assay: Biodistribution in ddY mouse liver at 13.2 to 20.6 kBq, iv measured at 10 mins by gamma counting analysis; type: ADME, organism-based; details: in vivo; outline: as §2
Stomach [11] = assay: Biodistribution in ddY mouse stomach at 13.2 to 20.6 kBq, iv measured per organ at 30 mins by gamma counting analysis; type: ADME, organism-based; details: in vivo, 0.5 h; outline: as §3
Spleen [12] = assay: Biodistribution in ddY mouse spleen at 13.2 to 20.6 kBq, iv measured at 2 mins by gamma counting analysis; type: ADME, organism-based; details: in vivo; outline: as §2
Pancreas [13] = assay: Biodistribution in ddY mouse pancreas at 13.2 to 20.6 kBq, iv measured at 60 mins by gamma counting analysis; type: ADME, organism-based; details: in vivo, 1 h; outline: as §2
Stomach [14] = assay: Biodistribution in ddY mouse stomach at 13.2 to 20.6 kBq, iv measured per organ at 10 mins by gamma counting analysis; type: ADME, organism-based; details: in vivo; outline: as §3
Pancreas [15] = assay: Biodistribution in ddY mouse pancreas at 13.2 to 20.6 kBq, iv measured at 30 mins by gamma counting analysis; type: ADME, organism-based; details: in vivo, 0.5 h; outline: as §2
Intestine [16] = assay: Biodistribution in ddY mouse intestine at 13.2 to 20.6 kBq, iv measured at 60 mins by gamma counting analysis; type: ADME, organism-based; details: in vivo, 1 h; outline: as §2
Kidney [17] = assay: Biodistribution in ddY mouse kidney at 13.2 to 20.6 kBq, iv measured at 30 mins by gamma counting analysis; type: ADME, organism-based; details: in vivo, 0.5 h; outline: as §2
Blood [18] = assay: Biodistribution in ddY mouse blood at 13.2 to 20.6 kBq, iv measured at 10 mins by gamma counting analysis; type: ADME, organism-based; details: in vivo; outline: as §2
Spleen [19] = assay: Biodistribution in ddY mouse spleen at 13.2 to 20.6 kBq, iv measured at 10 mins by gamma counting analysis; type: ADME, organism-based; details: in vivo; outline: as §2
Intestine [20] = assay: Biodistribution in ddY mouse intestine at 13.2 to 20.6 kBq, iv measured at 10 mins by gamma counting analysis; type: ADME, organism-based; details: in vivo; outline: as §2
Kidney [21] = assay: Biodistribution in ddY mouse kidney at 13.2 to 20.6 kBq, iv measured at 10 mins by gamma counting analysis; type: ADME, organism-based; details: in vivo; outline: as §2
Heart [22] = assay: Biodistribution in ddY mouse heart at 13.2 to 20.6 kBq, iv measured at 2 mins by gamma counting analysis; type: ADME, organism-based; details: in vivo; outline: as §2
Brain [23] = assay: Biodistribution in ddY mouse brain at 13.2 to 20.6 kBq, iv measured at 2 mins by gamma counting analysis; type: ADME, organism-based; details: in vivo; outline: as §2
Lung [24] = assay: Biodistribution in ddY mouse lung at 13.2 to 20.6 kBq, iv measured at 30 mins by gamma counting analysis; type: ADME, organism-based; details: in vivo, 0.5 h; outline: as §2
Spleen [25] = assay: Biodistribution in ddY mouse spleen at 13.2 to 20.6 kBq, iv measured at 60 mins by gamma counting analysis; type: ADME, organism-based; details: in vivo, 1 h; outline: as §2
Heart [26] = assay: Biodistribution in ddY mouse heart at 13.2 to 20.6 kBq, iv measured at 60 mins by gamma counting analysis; type: ADME, organism-based; details: in vivo, 1 h; outline: as §2
Lung [27] = assay: Biodistribution in ddY mouse lung at 13.2 to 20.6 kBq, iv measured at 2 mins by gamma counting analysis; type: ADME, organism-based; details: in vivo; outline: as §2
Brain [28] = assay: Biodistribution in ddY mouse brain at 13.2 to 20.6 kBq, iv measured at 30 mins by gamma counting analysis; type: ADME, organism-based; details: in vivo, 0.5 h; outline: as §2
Intestine [29] = assay: Biodistribution in ddY mouse intestine at 13.2 to 20.6 kBq, iv measured at 30 mins by gamma counting analysis; type: ADME, organism-based; details: in vivo, 0.5 h; outline: as §2
Blood [30] = assay: Biodistribution in ddY mouse blood at 13.2 to 20.6 kBq, iv measured at 60 mins by gamma counting analysis; type: ADME, organism-based; details: in vivo, 1 h; outline: as §2
Spleen [31] = assay: Biodistribution in ddY mouse spleen at 13.2 to 20.6 kBq, iv measured at 30 mins by gamma counting analysis; type: ADME, organism-based; details: in vivo, 0.5 h; outline: as §2
Pancreas [32] = assay: Biodistribution in ddY mouse pancreas at 13.2 to 20.6 kBq, iv measured at 2 mins by gamma counting analysis; type: ADME, organism-based; details: in vivo; outline: as §2
Heart [33] = assay: Biodistribution in ddY mouse heart at 13.2 to 20.6 kBq, iv measured at 30 mins by gamma counting analysis; type: ADME, organism-based; details: in vivo, 0.5 h; outline: as §2
Pancreas [34] = assay: Biodistribution in ddY mouse pancreas at 13.2 to 20.6 kBq, iv measured at 10 mins by gamma counting analysis; type: ADME, organism-based; details: in vivo; outline: as §2
Stomach [35] = assay: Biodistribution in ddY mouse stomach at 13.2 to 20.6 kBq, iv measured per organ at 2 mins by gamma counting analysis; type: ADME, organism-based; details: in vivo; outline: as §3
Brain [36] = assay: Ratio of drug level in ddY mouse brain at 13.2 to 20.6 kBq, iv measured at 2 mins to drug level in ddY mouse brain at 13.2 to 20.6 kBq, iv measured at 60 mins; type: ADME, organism-based; details: in vivo
Outline: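 Tail-vein injection of the 125I tracer (13.2–20.6 kBq, saline with ethanol) into male 5-week-old ddY mice. The ratio is brain uptake (%ID/g) at 2 min divided by brain uptake at 60 min, from groups of 5 animals.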

Intestine [37] = assay: Biodistribution in ddY mouse intestine at 13.2 to 20.6 kBq, iv measured at 2 mins by gamma counting analysis; type: ADME, organism-based; details: in vivo; outline: as §2
Brain [38] = assay: Biodistribution in ddY mouse brain at 13.2 to 20.6 kBq, iv measured at 60 mins by gamma counting analysis; type: ADME, organism-based; details: in vivo, 1 h; outline: as §2
Liver [39] = assay: Biodistribution in ddY mouse liver at 13.2 to 20.6 kBq, iv measured at 2 mins by gamma counting analysis; type: ADME, organism-based; details: in vivo; outline: as §2
Lung [40] = assay: Biodistribution in ddY mouse lung at 13.2 to 20.6 kBq, iv measured at 60 mins by gamma counting analysis; type: ADME, organism-based; details: in vivo, 1 h; outline: as §2
Heart [41] = assay: Biodistribution in ddY mouse heart at 13.2 to 20.6 kBq, iv measured at 10 mins by gamma counting analysis; type: ADME, organism-based; details: in vivo; outline: as §2
Kidney [42] = assay: Biodistribution in ddY mouse kidney at 13.2 to 20.6 kBq, iv measured at 2 mins by gamma counting analysis; type: ADME, organism-based; details: in vivo; outline: as §2
Liver [43] = assay: Biodistribution in ddY mouse liver at 13.2 to 20.6 kBq, iv measured at 60 mins by gamma counting analysis; type: ADME, organism-based; details: in vivo, 1 h; outline: as §2
Brain [44] = assay: Biodistribution in ddY mouse brain at 13.2 to 20.6 kBq, iv measured at 10 mins by gamma counting analysis; type: ADME, organism-based; details: in vivo; outline: as §2

Chain of Microtubule-associated protein tau (P10636 whole entry): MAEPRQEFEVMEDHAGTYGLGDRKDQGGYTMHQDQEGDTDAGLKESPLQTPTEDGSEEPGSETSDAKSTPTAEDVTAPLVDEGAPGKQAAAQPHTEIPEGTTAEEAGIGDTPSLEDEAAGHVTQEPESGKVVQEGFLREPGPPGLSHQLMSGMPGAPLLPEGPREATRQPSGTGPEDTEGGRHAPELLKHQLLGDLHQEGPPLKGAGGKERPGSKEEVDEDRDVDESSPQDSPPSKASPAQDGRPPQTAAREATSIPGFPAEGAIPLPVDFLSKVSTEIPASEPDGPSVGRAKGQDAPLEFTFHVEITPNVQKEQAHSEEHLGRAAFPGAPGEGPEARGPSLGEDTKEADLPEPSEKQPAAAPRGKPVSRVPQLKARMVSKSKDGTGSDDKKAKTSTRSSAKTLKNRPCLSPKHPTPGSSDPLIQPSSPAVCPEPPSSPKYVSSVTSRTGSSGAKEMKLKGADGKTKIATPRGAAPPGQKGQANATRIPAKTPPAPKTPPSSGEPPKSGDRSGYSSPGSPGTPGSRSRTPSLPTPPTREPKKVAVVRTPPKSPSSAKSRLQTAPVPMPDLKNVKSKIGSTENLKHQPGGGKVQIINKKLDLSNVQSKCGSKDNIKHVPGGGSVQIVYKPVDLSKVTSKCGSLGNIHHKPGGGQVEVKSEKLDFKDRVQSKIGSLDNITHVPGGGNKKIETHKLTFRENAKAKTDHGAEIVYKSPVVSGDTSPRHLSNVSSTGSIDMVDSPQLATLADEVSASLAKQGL
Chain of Amyloid-beta precursor protein (P05067 whole entry): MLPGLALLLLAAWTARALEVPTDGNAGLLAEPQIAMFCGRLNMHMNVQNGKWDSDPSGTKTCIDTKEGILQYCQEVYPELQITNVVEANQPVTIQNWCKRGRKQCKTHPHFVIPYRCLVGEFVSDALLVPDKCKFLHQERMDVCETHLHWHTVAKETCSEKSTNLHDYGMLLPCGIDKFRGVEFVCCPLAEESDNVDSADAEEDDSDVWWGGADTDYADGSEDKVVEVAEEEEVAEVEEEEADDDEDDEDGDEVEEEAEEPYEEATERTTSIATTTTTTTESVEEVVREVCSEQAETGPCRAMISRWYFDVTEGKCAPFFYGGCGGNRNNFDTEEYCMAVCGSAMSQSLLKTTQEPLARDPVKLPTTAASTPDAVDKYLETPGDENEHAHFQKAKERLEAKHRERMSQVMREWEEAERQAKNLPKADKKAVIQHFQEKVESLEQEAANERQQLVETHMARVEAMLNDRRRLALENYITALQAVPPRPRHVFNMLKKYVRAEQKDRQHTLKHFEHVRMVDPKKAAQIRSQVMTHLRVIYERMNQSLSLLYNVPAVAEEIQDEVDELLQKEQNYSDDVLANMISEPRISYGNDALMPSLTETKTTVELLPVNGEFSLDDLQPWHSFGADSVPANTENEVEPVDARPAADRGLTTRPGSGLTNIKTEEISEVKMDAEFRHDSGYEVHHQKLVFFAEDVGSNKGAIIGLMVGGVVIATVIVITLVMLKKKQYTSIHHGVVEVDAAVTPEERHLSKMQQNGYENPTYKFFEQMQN

SMILES: Nc1ccc(/C=C/c2nc3ccc(I)cc3[nH]2)cc1
- Selectivity ratio (Homo sapiens): 0.38
- Kd [1]: 900 nM
- Kd [2]: 2360 nM

SMILES: CNc1ccc(/C=C/c2nc3ccc([125I])cc3[nH]2)cc1
- Drug uptake (Blood [3]): 3.65 % ID/g
- Drug uptake (Stomach [4]): 2.97 %ID
- Drug uptake (Blood [5]): 2.19 % ID/g
- logP at 2 min [6]: 2
- Drug uptake (Kidney [7]): 2.02 % ID/g
- Drug uptake (Lung [8]): 3.55 % ID/g
- Drug uptake (Liver [9]): 16 % ID/g
- Drug uptake (Liver [10]): 23.2 % ID/g
- Drug uptake (Stomach [11]): 4.65 %ID
- Drug uptake (Spleen [12]): 5.19 % ID/g
- Drug uptake (Pancreas [13]): 0.51 % ID/g
- Drug uptake (Stomach [14]): 4.88 %ID
- Drug uptake (Pancreas [15]): 0.92 % ID/g
- Drug uptake (Intestine [16]): 30 % ID/g
- Drug uptake (Kidney [17]): 3.07 % ID/g
- Drug uptake (Blood [18]): 2.76 % ID/g
- Drug uptake (Spleen [19]): 4.9 % ID/g
- Drug uptake (Intestine [20]): 11.5 % ID/g
- Drug uptake (Kidney [21]): 5.85 % ID/g
- Drug uptake (Heart [22]): 6.68 % ID/g
- Drug uptake (Brain [23]): 4.11 % ID/g
- Drug uptake (Lung [24]): 1.93 % ID/g
- Drug uptake (Spleen [25]): 1.74 % ID/g
- Drug uptake (Heart [26]): 0.74 % ID/g
- Drug uptake (Lung [27]): 7.13 % ID/g
- Drug uptake (Brain [28]): 0.36 % ID/g
- Drug uptake (Intestine [29]): 28.4 % ID/g
- Drug uptake (Blood [30]): 1.37 % ID/g
- Drug uptake (Spleen [31]): 3.13 % ID/g
- Drug uptake (Pancreas [32]): 6.8 % ID/g
- Drug uptake (Heart [33]): 1.28 % ID/g
- Drug uptake (Pancreas [34]): 2.58 % ID/g
- Drug uptake (Stomach [35]): 2.31 %ID
- Ratio (Brain [36]): 29.4
- Drug uptake (Intestine [37]): 4.96 % ID/g
- Drug uptake (Brain [38]): 0.14 % ID/g
- Drug uptake (Liver [39]): 19.9 % ID/g
- Drug uptake (Lung [40]): 1.32 % ID/g
- Drug uptake (Heart [41]): 2.8 % ID/g
- Drug uptake (Kidney [42]): 11.2 % ID/g
- Drug uptake (Liver [43]): 11 % ID/g
- Drug uptake (Brain [44]): 1.42 % ID/g
